Results: ChEMBL document CHEMBL1275416, “Chlamydia pneumoniae growth inhibition in cells by the steroid receptor antagonist RU486 (mifepristone)” (Antimicrob Agents Chemother, 2008)
Calls of active or inactive are those of the source. No cut-off for these calls is given here.

Experiments:
Chlamydia pneumoniae [1] = experiment: Antimicrobial activity against Chlamydia pneumoniae infected in HEp-2 cells assessed as a reduction in 16S rRNA transcript at 2 uM after 72 hrs by RT-PCR; assay type: functional, organism-based
Outline: (§1)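 Infected HEp-2 cells (5 x 10^5 cells/well) were treated with RU486 2 µM with or without cycloheximide 1 µg/ml. Total RNA was extracted at harvest. C. pneumoniae 16S rRNA was quantified by real-time RT-PCR (50 cycles, melt-curve check), and copies per reaction were taken from a standard curve of diluted C. pneumoniae DNA. Means ± SD, three experiments.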

Chlamydia pneumoniae [2] = experiment: Antimicrobial activity against Chlamydia pneumoniae infected in HEp-2 cells assessed as a reduction in 16S rRNA transcript at 2 uM after 72 hrs by RT-PCR in presence of cycloheximide; assay type: functional, organism-based; outline: as §1
Chlamydia pneumoniae [3] = experiment: Antimicrobial activity against Chlamydia pneumoniae infected in HEp-2 cells at 20 uM; assay type: functional, organism-based
Chlamydia pneumoniae [4] = experiment: Antimicrobial activity against Chlamydia pneumoniae infected in HEp-2 cells; assay type: functional, organism-based
Outline: (§2)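 HEp-2 cells were infected with C. pneumoniae (MOI 10, centrifuged at 800 x g for 1 h at room temperature) and washed. They were seeded at 5 x 10^4 cells/well and cultured 72 h with RU486 (0.02 to 2 µM; ethanol vehicle control). Freeze-thaw lysates were serially diluted 10-fold onto HEp-2 monolayers, spun, grown 72 h at 37°C with cycloheximide 1 µg/ml, and FITC anti-Chlamydia stained for IFU counts. Means of three experiments.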

Chlamydia pneumoniae [5] = experiment: Antimicrobial activity against Chlamydia pneumoniae infected in HEp-2 cells 0.02 to 2 uM after 72 hrs; assay type: functional, organism-based; outline: as §2
Chlamydia pneumoniae [6] = experiment: Antimicrobial activity against Chlamydia pneumoniae infected in HEp-2 cells assessed as growth inhibition at 2 uM pretreated for 1 hr before infection; assay type: functional, organism-based
Outline: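 Before infecting HEp-2 cells, the bacteria were pretreated with 2 µM RU486 for 1 h or left untreated. Cells were then cultured with or without RU486 2 µM or cycloheximide 1 µg/ml. Infective progeny in 72 h lysates was assessed by IFU assay. Means ± SD of three experiments.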

[7] = Cytotoxicity against human Hep2 cells at 20 uM; assay type: cell-based; details: hep-2, 20 µM
[8] = Cytotoxicity against human Hep2 cells at >2 uM; assay type: cell-based; details: hep-2
[9] = Cmax in pregnant women at 800 mg, po; assay type: ADME, organism-based; set-up: dose 800 mg, route oral; details: female, human, in vivo
Chlamydia pneumoniae [10] = experiment: Antimicrobial activity against Chlamydia pneumoniae infected in HEp-2 cells assessed as inhibition of bacterial replication at 2 uM after 24 hrs; assay type: functional, organism-based
Outline: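 Time course: infected HEp-2 cells (MOI 10, centrifugation-assisted) were incubated with or without 2 µM RU486 for up to 72 h. At each time point, infective progeny in freeze-thaw lysates was titrated on fresh HEp-2 monolayers by IFU assay (72 h with cycloheximide 1 µg/ml, FITC anti-Chlamydia staining). Means ± SD, three experiments.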

Chlamydia pneumoniae [11] = experiment: Antimicrobial activity against Chlamydia pneumoniae infected in HEp-2 cells assessed as a reduction in 16S rRNA transcript at 2 uM after 24 hrs by RT-PCR; assay type: functional, organism-based; outline: as §1
Chlamydia pneumoniae [12] = experiment: Antimicrobial activity against Chlamydia pneumoniae infected in HEp-2 cells assessed as a reduction in 16S rRNA transcript at 2 uM after 24 hrs by RT-PCR in presence of cycloheximide; assay type: functional, organism-based; outline: as §1
Chlamydia pneumoniae [13] = experiment: Antimicrobial activity against Chlamydia pneumoniae infected in HEp-2 cells at 2 uM after 72 hrs in presence of cycloheximide; assay type: functional, organism-based
Outline: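 Infected HEp-2 cells were held 72 h with RU486 2 µM and/or cycloheximide 0.1 to 10 µg/ml, with untreated and ethanol controls. Infective progeny in cell lysates was counted by IFU assay on HEp-2 monolayers with FITC anti-Chlamydia antibody staining. Means ± SD of three experiments.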

Chlamydia pneumoniae [14] = experiment: Antimicrobial activity against Chlamydia pneumoniae infected in HEp-2 cells at 2 uM after 72 hrs; assay type: functional, organism-based; outline: as §2

With `CC#C[C@]1(O)CC[C@H]2[C@@H]3CCC4=CC(=O)CCC4=C3[C@@H](c3ccc(N(C)C)cc3)C[C@@]21C` [MIFEPRISTONE] as the compound, how does the Activity (Chlamydia pneumoniae [1]) read?
Its Activity is “Active”.

What about the Activity (Chlamydia pneumoniae [2]) of the same compound?
Its Activity is “inactive”.

And the Activity (Chlamydia pneumoniae [3])?
The Activity was “Active”.

What about the Activity (Chlamydia pneumoniae [4]) of the same compound?
The Activity was “Active”.

What about the Activity (Chlamydia pneumoniae [5]) of the same compound?
The Activity was “Dose-dependent effect”.

What about the Activity (Chlamydia pneumoniae [6]) of the same compound?
Its Activity is “inactive”.

What about the Activity [7] of the same compound?
The Activity was “Toxic”.

What about the Activity [8] of the same compound?
Its Activity is “Toxic”.

What about the Cmax [9] of the same compound?
Its Cmax is 2500 ng/mL.

What about the inhibition (Chlamydia pneumoniae [10]) of the same compound?
The inhibition was “Active”.

And the Activity (Chlamydia pneumoniae [11])?
The Activity was “Active”.

What about the Activity (Chlamydia pneumoniae [12]) of the same compound?
The Activity was “inactive”.

What about the Activity (Chlamydia pneumoniae [13]) of the same compound?
The Activity was “Active”.

What about the Activity (Chlamydia pneumoniae [14]) of the same compound?
Its Activity is “Active”.
